Here are results for 24 molecules from ChEMBL document CHEMBL1155205, “Structure-activity relationship of isoform selective inhibitors of Rac1/1b GTPase nucleotide binding” (Bioorg Med Chem Lett, 2009).

Each structure is given as a SMILES string. Where a name gives a salt, the structure may show the parent alone.

Assay [1] has as its target T1, Cell division control protein 42 homolog (Homo sapiens, UniProt P60953). Description: Inhibition of Cdc42 GTPase activity assessed as incorporation of BODIPY-GTP at 50 uM after 40 mins by nucleotide binding competition assay. The method, boiled down:
(§1)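 Bacterially expressed GST-Cdc42 preincubated 10 min at 20 °C in 20 mM Tris pH 8.6, 50 mM NaCl, 1 mM MgCl2. No GEF was added (intrinsic exchange). BODIPY-GTP was then added with or without compound. Fluorescence was read at ex 485/em 538 nm before and after addition. Maximal RFU at 40 min was compared with control. Means of at least three independent experiments, with SEM.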
Target sequence in this assay (P60953 whole entry, looked up): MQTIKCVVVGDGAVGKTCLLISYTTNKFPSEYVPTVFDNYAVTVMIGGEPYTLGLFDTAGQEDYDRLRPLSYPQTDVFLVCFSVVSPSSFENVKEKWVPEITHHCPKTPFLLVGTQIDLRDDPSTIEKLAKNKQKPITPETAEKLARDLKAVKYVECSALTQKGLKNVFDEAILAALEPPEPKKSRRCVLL

In assay [2] the target is T1, Cell division control protein 42 homolog. In words: Inhibition of Cdc42 GTPase activity assessed as incorporation of BODIPY-GTP after 40 mins by nucleotide binding competition assay. The method, boiled down:
as §1
Target sequence in this assay (P60953 whole entry): as the sequence (P60953 whole entry, looked up) above

For another assay, the system named is HEK293. In words: Inhibition of Rac GTPase activation in Rac1b overexpressing human HEK293 cells at 50 uM after 5 mins by G-LISA assay. The format is cell-based. The method, boiled down:
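HEK293 cells overexpressing human Rac1b were grown 5 days in MEM with 10% FBS, L-glutamine and antibiotics. Cells were then exposed to compound or solvent for 5 min. Rac1b GTP loading was measured with a Rac activation kit using a Rac-specific antibody (G-LISA).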

In assay [3] the target is T2, Ras-related C3 botulinum toxin substrate 1 (Homo sapiens, UniProt P63000). In words: Inhibition of Rac1b GTPase activity assessed as incorporation of BODIPY-GTP after 40 mins by nucleotide binding competition assay.
Assay [4] in a line: Selectivity of IC50 for Rac1 GTPase activity to IC50 for Rac1b GTPase activity. The method, boiled down: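 Ratio of IC50s for inhibiting BODIPY-GTP binding to bacterially expressed GST-Rac1 and GST-Rac1b. Rac1 binding was stimulated by His6-Tiam1 DH/PH, while Rac1b used intrinsic exchange. Protein was pre-incubated 10 min at 20 °C in 20 mM Tris pH 8.6, 50 mM NaCl, 1 mM MgCl2, then BODIPY-GTP ± compound was added. Fluorescence (ex 485/em 538 nm) was read as maximal RFU at 40 min; means of ≥3 independent experiments.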

Assay [5] has as its target T2, Ras-related C3 botulinum toxin substrate 1. In words: Inhibition of Rac1 GTPase activity assessed as incorporation of BODIPY-GTP after 40 mins by nucleotide binding competition assay.

In general, inhibition refers to how much of the control response was suppressed. For orientation: IC50 means the point on the concentration scale where inhibition reaches its midpoint. On to `Cc1c2cc(O)c(O)cc2cc2c3ccc(O)c(O)c3cc[n+]12`, for which the inhibition was 70% in assay [1] and < 20% with HEK293. In addition, the IC50 in assay [2] stood at 26 µM.

`Cc1nc(-c2ccc(O)c(O)c2)cc2cc(O)c(O)cc12`: the inhibition in assay [1] was found to be 15%.

Consider `COc1ccc2c(c[n+](C)c3c4cc5c(cc4ccc23)OCO5)c1OC` [CHELERYTHRINE CHLORIDE], for which the IC50 in assay [3] was 7 µM; in assay [5] it was > 100 µM; in assay [2], > 100 µM. Also, the inhibition in assay [1] stood at 35%; with HEK293, 40%. Moreover, in assay [4], the Ratio IC50 was > 14.

`COc1cc2c(cc1OC)-c1cc3ccc(OC)c(OC)c3c[n+]1CC2`: the inhibition in assay [1] was found to be 8%.

For `COc1cc2cc(-c3ccc(Cl)c(Cl)c3)nc(C)c2cc1OC`, in assay [1], the inhibition is 5%.

For `COc1cc2cc(-c3ccc4c(c3)OCO4)nc(C)c2cc1OC`, the inhibition in assay [1] turned out to be 14%.

On to `C[n+]1cc2c(O)c(O)ccc2c2ccc3cc(O)c(O)cc3c21`, for which the inhibition was 73% in assay [1] and < 20% with HEK293.

Take `COc1cc2cc(-c3ccc(O)c(O)c3)[n+](C)c(C)c2cc1OC`: in assay [1], the inhibition worked out at 5%.

For `COc1cc2cc(-c3cccc(C(C)=O)c3)nc(C)c2cc1OC`, in assay [1], the inhibition was 7%.

Regarding `COc1ccc2c(c1OC)CN1CCc3cc4c(cc3C1C2)OCO4` (racemic), the inhibition in assay [1] is 4%.

For the molecule `Nc1nc2c(ncn2[C@H]2O[C@@H](COP(=O)(O)OP(=O)(O)O)[C@H](O)[C@@H]2O)c(=O)[nH]1`, the IC50 in assay [3] was 1.8 µM; in assay [5], 2.7 µM; in assay [2], 1.4 µM.

On to `COc1ccc2cc3[n+](cc2c1OC)CCc1cc2c(cc1-3)OCO2`, for which, in assay [1], the inhibition came out at 8%.

In the case of `COc1ccc2c(c1OC)C(c1ccccc1)N1CCc3cc4c(cc3C1C2)OCO4` (centres undefined), in assay [1], the inhibition was 9%.

Consider `COc1cc2cc(-c3cccc(C(C)=O)c3)[n+](C)c(C)c2cc1OC`, for which the inhibition in assay [1] was determined as 7%.

For the molecule `COc1cc2cc(-c3ccc(O)c(O)c3)nc(C)c2cc1OC`, the inhibition in assay [1] is 15%; in the assay with HEK293, 61%. For the same molecule, the IC50 in assay [2] was > 100 µM.

On to `C[n+]1cc2c3c(ccc2c2ccc4cc5c(cc4c21)OCO5)OCO3`, for which the values for the inhibition (in assay [1]; in the assay on HEK293) were 63% and 50%, respectively. The Ratio IC50 in assay [4] came to 13.

On to `Oc1cc2c(cc1O)-c1cc3ccc(O)c(O)c3c[n+]1CC2`, for which the inhibition in assay [1] was > 100%; with HEK293, < 20%. In assay [2], the half-inhibitory concentration (IC50) came to 6 µM.

With `Cc1c2cc(O)c(O)cc2cc(-c2ccc(O)c(O)c2)[n+]1C`, the inhibition in assay [1] stood at 12%.

Regarding `COc1ccc2cc3[n+](cc2c1OC)CCc1cc(O)c(O)cc1-3`, the IC50 in assay [3] is 31 µM; in assay [5], 63 µM; in assay [2] it was > 100 µM. For the same molecule, the inhibition in assay [1] was 31%; in the assay with HEK293, 35%.

On to `COc1cc2cc3c4ccc(OC)c(OC)c4cc[n+]3c(C)c2cc1OC`, for which the inhibition in assay [1] came out at 23%.

In the case of `COc1cc2cc(-c3ccc4ccccc4c3)nc(C)c2cc1OC`, the inhibition in assay [1] is 29%; with HEK293 it was < 20%. The half-inhibitory concentration (IC50) in assay [2] was > 100 µM.

Turning to `COc1ccc2c(c[n+](C)c3c4cc(O)c(O)cc4ccc23)c1OC`, the inhibition in assay [1] worked out at 38%; in the assay with HEK293, 39%. Moreover, in assay [2], the half-maximal inhibitory concentration (IC50) amounted to 73 µM.

Consider `Oc1cc2c(cc1O)C1Cc3ccc(O)c(O)c3CN1CC2` (centres undefined) [TETRAHYDROXYCANADINE HYDROCHLORIDE], for which the half-inhibitory concentration (IC50) in assay [2] was > 100 µM. The inhibition in the assay on HEK293 is < 20%.

Take `COc1cc2cc(-c3ccc4c(c3)OCO4)[n+](C)c(C)c2cc1OC`: the inhibition in assay [1] came to 0.3%.
